Cl transport mod = KCC2 cotransporter modulators, thallium flux, primary screen, cell-based, HEK293 KCC2, FluoZin-2 fluorescence, MLSMR; B-score of Tl+ flux slope (higher = more flux/activation; lower = inhibition) at 10 µM; KCC2 cells, thallium flux FluoZin-2 fluorescence; AID 1456, 2008; Solute carrier family 12 member 5 (Homo sapiens), Q9H2X9; 190,000 compounds, 2.2% hits;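 active means thallium flux slope and its plate-corrected score both differing from the plate sample mean at a set confidence after two filtering rounds, in either direction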;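 further: slope of fluorescence scaled to starting intensity during 10 to 20 s after thallium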
NPY-Y1 PAM-ag = NPY-Y1 receptor potentiators or agonists, primary screen, cell-based; 220,000 compounds, 0.37% hits; AID 1304, 2008; NPY-Y1 expressing cells, potentiator/agonist activation; activation, % at 3.6 µM; Neuropeptide Y receptor type 1 (Homo sapiens), P25929; in the data active means activation above about 33%, passing the limit was not always enough;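 further: cells stimulated with NPY at EC10 then isoproterenol at EC100; 0% = low agonist plus stimulus and 100% = saturating agonist plus stimulus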
NPY Y1 blocker = NPY-Y1 receptor antagonists, primary screen, cell-based; Neuropeptide Y receptor type 1 (Homo sapiens), P25929; HEK293-CNG Y1 cells, membrane potential fluorescence; NPY at EC95, then isoproterenol; inhibition, % at 3.6 µM; 200,000 compounds, 1% hits;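 active means inhibition above the campaign mean inhibition of all tested compounds plus 3 SD, cut at about 20% in these data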;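 further: 0% = DMSO wells given NPY plus isoproterenol and 100% = isoproterenol alone without NPY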
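Material: HEK293 Y1/CNG channel cell line; also added: NPY (25 nM), isoproterenol (1 µM), Ro 20-1724 (25 µM); doses: one concentration, 3.6 µM, in 0.4% DMSO; schedule: compound incubation 1 h at room temperature, readout 45 min post-stimulation; technique: membrane potential fluorescence; measure: fluorescence ratio normalized to % inhibition between controls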
NPY-Y2 antag = NPY-Y2 receptor antagonists, primary screen, cell-based. NPY-Y2 expressing cells, antagonist mode. inhibition, % at 2.7 µM. 140,000 compounds, 0.99% hits. AID 793, 2007; in the data active means inhibition above about 17%;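 further: 0% = vehicle with agonist challenge and 100% = reference antagonist with challenge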
Target sequence (P49146 whole entry, looked up): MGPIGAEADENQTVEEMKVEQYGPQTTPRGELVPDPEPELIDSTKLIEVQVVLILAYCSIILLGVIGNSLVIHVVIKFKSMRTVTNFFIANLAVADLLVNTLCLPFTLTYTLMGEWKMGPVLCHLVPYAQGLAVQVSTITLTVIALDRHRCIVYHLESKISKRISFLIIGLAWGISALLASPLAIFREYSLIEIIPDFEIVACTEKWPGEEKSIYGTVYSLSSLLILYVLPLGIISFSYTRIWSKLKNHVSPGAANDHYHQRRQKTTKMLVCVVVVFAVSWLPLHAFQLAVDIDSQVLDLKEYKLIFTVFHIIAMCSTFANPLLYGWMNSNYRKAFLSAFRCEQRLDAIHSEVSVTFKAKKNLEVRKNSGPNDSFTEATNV
Furin inhibitor = human furin inhibitors, primary screen, biochemical, fluorescence intensity; P09958; 220,000 compounds, 0.061% hits; AID 463115, 2010; inhibition, % at 20 µM or 30 µM; purified furin, fluorogenic substrate cleavage; in the data active means inhibition above about 25%
NPY-Y2 PAM-ag = NPY-Y2 potentiators or agonists, primary screen, cell-based. 220,000 compounds, 0.45% hits. cells expressing NPY-Y2, potentiator/agonist read-out. activation, % at 3.6 µM; in the data active means activation above about 27%;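 further: cells stimulated with NPY near EC25 plus isoproterenol at EC100; 0% = vehicle plus submaximal agonist and 100% = vehicle plus saturating agonist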
KCC2 sec1 = KCC2 modulators in sodium-free buffer, confirmation, cell-based, HEK293 KCC2, thallium flux, secondary assay. AID 1713, 2009. 3,700 compounds, 15% hits. shares compounds with Cl transport mod. FluoZin2 fluorescence; hits give high values. normalised thallium flux (F/F0 slope) at 10 µM;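 active means thallium flux slope above the same plate's solvent-only control mean plus 3 SD; inconclusive means the two replicate wells disagree; inactive means no significant difference from solvent-only control wells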
KCC2 bumet counter = thallium flux persisting under bumetanide in KCC2 cells, confirmation, counter-screen for KCC2 modulator project, cell-based, HEK293 KCC2, FluoZin2, secondary assay 3; shares compounds with Cl transport mod; HEK293-KCC2 + bumetanide/ouabain; hits give high values; normalized thallium flux at 10 µM; 3,700 compounds, 49% hits; AID 1714, 2009;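 active means thallium entry rate above the same plate's blocked-transporter control wells by more than 3 SD; inconclusive means the two repeat wells disagree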;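 further: raw slope of fluorescence over initial fluorescence between 10 and 20 s after thallium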
KCC2 sec2 = KCC2 modulators without ouabain present, confirmation, cell-based, HEK293 KCC2, thallium flux, FluoZin2, secondary assay 2; 3,700 compounds, 23% hits; shares compounds with Cl transport mod; thallium flux FluoZin2 fluorescence; actives lie on both sides; F/F0 rise rate, 10–20 s post-thallium; AID 1715, 2009; normalized thallium flux at 10 µM;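 active means thallium flux slope more than 3 SD above or below the plate's solvent-only control mean, mostly below; inconclusive means the two repeat wells disagreed; inactive means no significant shift from solvent-only controls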;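 further: raw slope with 0.1% DMSO as baseline and bumetanide as block control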
HEK counter1 = thallium flux modulation in parental HEK cells, confirmation, counter-screen for KCC2 modulator project, cell-based, counterscreen 1; shares compounds with Cl transport mod; HEK293 parental cells, thallium flux FluoZin2, ouabain; baseline-ratio fluorescence slope, 10–20 s after thallium; thallium flux rate (normalised fluorescence) at 10 µM; 3,700 compounds, 46% hits; AID 1716, 2009;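 active means thallium flux rate significantly above the same plate's solvent-only control wells, beyond their mean plus 3 SD; inconclusive means the two replicate wells gave conflicting results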
KCC2 ouabain = KCC2 inhibitors and activators, ouabain retest, confirmation, HEK-KCC2 cells | AID 1717, 2009 | shares compounds with Cl transport mod | raw Tl+ flux slope (below DMSO = inhibition, above = activation) at 10 µM | 3,700 compounds, 48% hits | HEK293-KCC2, thallium flux FluoZin2 fluorescence; bidirectional: low = inhibitor, high = activator;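 active means thallium flux slope beyond 3 SD from same-plate DMSO control mean in most replicates, usually higher, sometimes lower; inconclusive means repeat tests gave conflicting results; inactive means no significant difference from controls in most replicates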;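 further: slope of initial-normalized fluorescence between seconds 10 and 20 after thallium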
HEK counter2 = native HEK Tl+ uptake effects, second counter-screen – HEK cells, counterscreen 2, counter-screen for KCC2 modulator project, confirmation; 3,700 compounds, 33% hits; thallium flux slope at 10 µM; shares compounds with Cl transport mod; HEK293 parental, thallium flux FluoZin-2 fluorescence slope;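 active means thallium flux slope above the same plate's solvent-control mean plus 3 SD in both duplicate wells; inconclusive means duplicate wells that disagreed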;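 further: run without ouabain in cells lacking the KCC2 cotransporter; slope of fluorescence scaled to its starting value between 10 and 20 s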
* = called active by the depositor; ? = inconclusive; nt = no result shown. This is a sample that favours compounds with a hit; in the whole collection about 3.7% have one here.

SMILES | Cl transport mod | NPY-Y1 PAM-ag | NPY Y1 blocker | NPY-Y2 antag | Furin inhibitor | NPY-Y2 PAM-ag | KCC2 sec1 | KCC2 bumet counter | KCC2 sec2 | HEK counter1 | KCC2 ouabain | HEK counter2
Cc1c(-c2n[nH]c(=S)n2-c2ccc(Br)cc2)nnn1-c1ccc(Cl)cc1 | 5.4* | 12 | 3 | nt | -17 | -3 | 0.012 | 0.024* | 0.033 | 0.01* | 0.029 | ?
COc1ccc(N/C=C/c2nc(SC)nnc2C)cc1 | -3* | 2 | -2 | nt | -16 | -17 | 0.0068 | 0.0022* | 0.024* | 0.004* | 0.012* | 0.0077*
C=CCn1c(O)c(N=NC(=S)Nc2ccc(OC)c(Cl)c2)c2ccccc21 | 21* | -46 | 0 | 4 | -23 | 12 | 0.0065 | 0.029* | 0.035 | 0.024* | 0.028* | 0.016*
Cc1ccc(C)c(S(=O)(=O)NC(Cc2c[nH]c3ccccc23)C(=O)O)c1 (stereo unspecified) | 0.057 | -21 | 2 | nt | -19 | -11 | nt | nt | nt | nt | nt | nt
Cn1ccc(C(=O)NC(=S)N2CCSCC2)n1 | 0.36 | 7 | nt | nt | -14 | 9 | nt | nt | nt | nt | nt | nt
CSC1=NS(=O)(=O)c2c(C)nn(C)c2S1 | -4* | 23 | nt | nt | -32 | 18 | 0.0083 | 0.0067 | 0.033 | ? | 0.019 | ?
O=C(COC(=O)CNC(=O)c1ccccc1Cl)Nc1ncc(C(F)(F)F)cc1Cl | -1.8 | 4 | -2 | 1 | -9 | 1 | nt | nt | nt | nt | nt | nt
Cc1ccc(OCC(=O)N/N=C\c2cn(C)c3ccccc23)c([N+](=O)[O-])c1 | nt | 15 | -1 | 5 | -14 | 0 | nt | nt | nt | nt | nt | nt
O=C(NCc1cccnc1)c1cn(-c2ccccc2)nc1-c1ccccc1 | 0.018 | -6 | 9 | nt | -22 | 3 | nt | nt | nt | nt | nt | nt
CC(/C=C1\SC(=S)N(NS(=O)(=O)c2ccc(C)cc2)C1=O)=C\c1ccccc1 | 99* | 3 | nt | nt | 3 | 2 | 0.0065 | 0.1* | 0.072* | 0.083* | 0.08* | 0.071*
CC1(C)[C@H]2CC=C(CN3CCC(N4CCC(C(=O)N5CCCC5)CC4)CC3)[C@@H]1C2 | 0.96 | -7 | 11 | nt | -34 | -7 | nt | nt | nt | nt | nt | nt
Cc1cccc(NC(=O)c2cc(N3CCOCC3)nc3ccccc23)c1 | nt | -69 | 16 | 4 | -18 | -14 | nt | nt | nt | nt | nt | nt
CCOc1ccccc1C(=O)Nc1cnn(Cc2ccc(F)cc2)c1 | -2.6 | -17 | -2 | 4 | -10 | -5 | nt | nt | nt | nt | nt | nt

High-throughput results (PubChem BioAssay)
